According to ChEMBL document CHEMBL4017524, “A Novel Arylurea Fatty Acid That Targets the Mitochondrion and Depletes Cardiolipin To Promote Killing of Breast Cancer Cells” (J Med Chem, 2017):
Activity calls are given as the source filed them. The calls are words filed in the database; no cut-off is given here.

Tests used:
[1] = tested on: MDA-MB-231; assay: Cytotoxicity against human MDA-MB-231 cells assessed as decrease in ATP production at 10 uM after 24 to 48 hrs by CellTiter-Glo luminescent assay; type: functional, cell-based
[2] = tested on: MDA-MB-231; assay: Induction of apoptosis in human MDA-MB-231 cells assessed as mitochondrial membrane disruption by measuring red to green fluorescence ratio at 10 uM after 24 hrs by JC-1 staining based microscopic method relative to control; type: functional
Summary of the method: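 Cells exposed for 24 h at 10 µM, then stained with the cationic dye JC-1. Red (aggregate, intact inner membrane) to green (monomer) fluorescence ratio expressed relative to DMSO control. Mean±SEM of three experiments.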

[3] = tested on: MDA-MB-231; assay: Induction of apoptosis in human MDA-MB-231 cells assessed as mitochondrial membrane disruption at 10 uM after 6 hrs by JC-1/Hoechst 33342 staining based fluorescence microscopic assay; type: functional, cell-based
Summary of the method: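 Treatment with 10 µM or DMSO for 6 h. Cells were washed twice with serum-free medium, then incubated with JC-1 in serum-free medium at 37°C for 20 min. Hoechst 33342 nuclear counterstain, then fluorescence microscopy of green monomers versus red aggregates.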

[4] = tested on: MDA-MB-231; assay: Cytotoxicity against human MDA-MB-231 cells assessed as decrease in cell viability at 40 uM after 48 hrs by crystal violet staining based assay; type: functional
[5] = tested on: MDA-MB-231; assay: Induction of apoptosis in human MDA-MB-231 cells assessed as increase in caspases 3/7 activity at 10 uM after 48 hrs by Caspase-Glo assay; type: functional, cell-based
[6] = tested on: MDA-MB-231; assay: Cytotoxicity against human MDA-MB-231 cells assessed as decrease in cell adherence at 40 uM after 48 hrs by crystal violet staining based assay; type: functional
[7] = tested on: MDA-MB-231; assay: Cell cycle arrest in human MDA-MB-231 cells at 10 uM after 24 hrs by propidium iodide staining based flow cytometric analysis
[8] = tested on: MDA-MB-231; assay: Induction of apoptosis in human MDA-MB-231 cells at 10 uM after 48 hrs by annexin VFITC/7AAD staining based flow cytometry; type: functional, cell-based
Summary of the method: (§1)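 Annexin V-FITC/7AAD flow cytometry of cells after 48 h at 10 µM. Quadrants: E4 annexin V only (early apoptotic), E2 dual-stained (late apoptotic), E1 7AAD only, E3 unstained (viable). Compared with DMSO control. Mean±SEM from three experiments.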

[9] = tested on: MDA-MB-231; assay: Induction of apoptosis in human MDA-MB-231 cells assessed as late apoptotic cells at 10 uM after 48 hrs by annexin VFITC/7AAD staining based flow cytometry (reference value: 5.9 +/- 0.9%); type: functional; summary of the method: as §1
[10] = tested on: MDA-MB-231; assay: Induction of apoptosis in human MDA-MB-231 cells assessed as early apoptotic cells at 10 uM after 48 hrs by annexin VFITC/7AAD staining based flow cytometry (reference value: 6.6 +/- 1.4%); type: functional; summary of the method: as §1
[11] = tested on: T47D; assay: Cytotoxicity against human T47D cells assessed as decrease in ATP production at 10 uM up to 72 hrs by CellTiter-Glo luminescent assay; type: functional, cell-based
[12] = tested on: MCF7; assay: Induction of apoptosis in human MCF7 cells assessed as increase in caspases 3/7 activity at 10 uM after 48 hrs by Caspase-Glo assay; type: functional, cell-based
[13] = tested on: MDA-MB-231; assay: Antitumor activity against human MDA-MB-231 cells xenografted in ip dosed Balb/c nu/nu mouse assessed as decrease in tumor volume administered once daily 6 days per week for 32 to 38 days; type: functional, organism-based
Summary of the method: (§2)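 Female nu/nu mice, 7 weeks old, n=5-8 per group. Each received 4x10⁵ cells in 100 µl by subcutaneous injection into the 4th mammary fat pad. Intraperitoneal dosing at graded doses. Body weights and tumour sizes were measured. Isolated tumour sections were stained for TUNEL (apoptosis) and Ki67 (proliferation), with DAPI nuclear stain.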

[14] = tested on: MCF7; assay: Cytotoxicity against human MCF7 cells assessed as decrease in ATP production at 10 uM up to 72 hrs by CellTiter-Glo luminescent assay; type: functional, cell-based
[15] = tested on: MDA-MB-231; assay: Induction of mitochondrial membrane disruption in human MDA-MB-231 cells assessed as mitochondrial cardiolipin level at 14 uM after 24 hrs relative to control; type: functional
[16] = tested on: MDA-MB-231; assay: Cytotoxicity against human MDA-MB-231 cells assessed as ATP production at 10 uM after 48 hrs by CellTiter-Glo luminescent assay relative to control; type: functional
[17] = tested on: MDA-MB-231; assay: Induction of mitochondrial membrane disruption in human MDA-MB-231 cells assessed as mitochondrial phosphatidylglycerol level at 14 uM after 24 hrs in presence of oleic acid; type: functional, cell-based
[18] = tested on: MDA-MB-231; assay: Induction of apoptosis in human MDA-MB-231 cells assessed as plasma membrane phospholipid phosphatidylcholine level per 1.05 X 10^7 cells at 14 uM after 24 hrs (reference value: 91 +/- 9 ug); type: functional
[19] = tested on: MDA-MB-231; assay: Induction of apoptosis in human MDA-MB-231 cells assessed as viable cells at 10 uM after 48 hrs by annexin VFITC/7AAD staining based flow cytometry (reference value: 86.2 +/- 2.3%); type: functional; conditions: MDA-MB-231, 48 h, read-out: Activity; summary of the method: as §1
[20] = tested on: MDA-MB-231; assay: Cytotoxicity against human MDA-MB-231 cells assessed as decrease in ATP production at 10 uM after 24 hrs in presence of mitochondrial permeability transition pore inhibitor cyclosporin A by CellTiter-Glo luminescent assay; type: functional, cell-based
Summary of the method: (§3)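 ATP formation read in MDA-MB-231 cells co-treated with BAPTA-AM (5 or 25 µM) or with cyclosporin A (10 or 20 µM).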

[21] = tested on: MDA-MB-231; assay: Cytotoxicity against human MDA-MB-231 cells assessed as decrease in ATP production at 10 uM after 24 hrs in presence of Ca2+ chelator BAPTA-AM by CellTiter-Glo luminescent assay; type: functional, cell-based; summary of the method: as §3
[22] = tested on: MDA-MB-468; assay: Cytotoxicity against human MDA-MB-468 cells assessed as decrease in ATP production at 10 uM up to 72 hrs by CellTiter-Glo luminescent assay; type: functional, cell-based
[23] = tested on: MDA-MB-231; assay: Induction of mitochondrial membrane disruption in human MDA-MB-231 cells assessed as mitochondrial cardiolipin level at 14 uM after 24 hrs in presence of oleic acid; type: functional, cell-based
[24] = tested on: MDA-MB-468; assay: Induction of apoptosis in human MDA-MB-468 cells assessed as increase in caspases 3/7 activity at 10 uM after 48 hrs by Caspase-Glo assay; type: functional, cell-based
[25] = tested on: MDA-MB-231; assay: Cell cycle arrest in human MDA-MB-231 cells assessed as decrease in accumulation of G0G1 phase at 10 uM after 24 hrs by propidium iodide staining based flow cytometric analysis; type: functional
[26] = tested on: MDA-MB-231; assay: Cell cycle arrest in human MDA-MB-231 cells assessed as decrease in accumulation of S phase at 10 uM after 24 hrs by propidium iodide staining based flow cytometric analysis; type: functional
[27] = tested on: T47D; assay: Induction of apoptosis in human T47D cells assessed as increase in caspases 3/7 activity at 10 uM after 48 hrs by Caspase-Glo assay; type: functional, cell-based
[28] = tested on: MDA-MB-231; assay: Induction of apoptosis in human MDA-MB-231 cells assessed as necrotic cells at 10 uM after 48 hrs by annexin VFITC/7AAD staining based flow cytometry (reference value: 1.5 +/- 0.2%); type: functional; summary of the method: as §1
[29] = tested on: MDA-MB-231; assay: Induction of reactive oxygen species in human MDA-MB-231 cells after 2 to 6 hrs by 2',7'-dichlorofluorescin dye based flow cytometric analysis; type: functional, cell-based
Summary of the method: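 Pro-oxidant stress followed by flow cytometry using 2',7'-dichlorofluorescin diacetate after 2-6 h of treatment in MDA-MB-231 cells.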

[30] = tested on: MDA-MB-231; assay: Cytotoxicity against human MDA-MB-231 cells assessed as decrease in cell viability at 40 uM after 48 hrs in presence of alpha-tocopherol by crystal violet staining based assay; type: functional
[31] = tested on: MDA-MB-231; assay: Antitumor activity against human MDA-MB-231 cells xenografted in Balb/c nu/nu mouse assessed as decrease in Ki67 biomarkers at 2.5 to 40 mg/kg, ip qd administered 6 days per week for 32 to 38 days by […] immunohistochemical analysis; type: functional, organism-based; summary of the method: as §2
[32] = tested on: Mus musculus; assay: Toxicity in Balb/c nude mouse assessed as change in body weight at 2.5 to 40 mg/kg, ip qd for 5 days; type: organism-based; conditions: in vivo, 120 h
Summary of the method: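 Balb/c mice given 2.5-40 mg/kg intraperitoneally for 5 days. Weight gain and other signs of toxicity were monitored.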

[33] = tested on: MDA-MB-231; assay: Induction of mitochondrial membrane disruption in human MDA-MB-231 cells assessed as mitochondrial phosphatidylglycerol level at 14 uM after 24 hrs relative to control; type: functional
[34] = tested on: MDA-MB-231; assay: Cell cycle arrest in human MDA-MB-231 cells assessed as accumulation at sub-G1 phase at 10 uM after 24 hrs by propidium iodide staining based flow cytometric analysis (reference value: 1.4 +/- 0.03%); type: functional
[35] = tested on: MDA-MB-231; assay: Cytotoxicity against human MDA-MB-231 cells assessed as ATP production at 10 uM after 24 hrs by CellTiter-Glo luminescent assay relative to control; type: functional
Summary of the method: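 MDA-MB-231 cells exposed to 10 µM for 24 h, then ATP formation measured and expressed relative to DMSO-treated control. Basal ATP per 7.5 x 10⁴ cells was recorded at 24 h. Mean±SEM from three separate experiments.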

[36] = tested on: MDA-MB-231; assay: Antitumor activity against human MDA-MB-231 cells xenografted in Balb/c nu/nu mouse assessed as TUNEL positive cells at 2.5 to 40 mg/kg, ip qd administered 6 days per week for 32 to 38 days; type: functional, organism-based; summary of the method: as §2
[37] = tested on: MCF-10A; assay: Cytotoxicity against human MCF10A cells assessed as decrease in ATP production at 10 to 20 uM after 48 hrs by CellTiter-Glo luminescent assay; type: cell-based
[38] = tested on: MDA-MB-231; assay: Cell cycle arrest in human MDA-MB-231 cells assessed as decrease in accumulation of G2M phase at 10 uM after 24 hrs by propidium iodide staining based flow cytometric analysis; type: functional
[39] = tested on: MDA-MB-231; assay: Induction of apoptosis in human MDA-MB-231 cells assessed as increase in caspases 3/7 activity at 10 uM after 24 hrs by Caspase-Glo assay relative to control; type: functional
Summary of the method: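 Executioner caspase-3/7 activity read after 24 h exposure at 10 µM and expressed relative to DMSO-treated control. Basal activity per 7.5 x 10⁴ cells was recorded. Mean±SEM of three separate experiments.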

SMILES: COc1ccc(NC(=O)NCCCCCCCCCCCCCCCC(=O)O)cc1
- Activity [1]: inactive
- Activity [2]: inactive

SMILES: CNC(=O)c1cc(Oc2ccc(NC(=O)Nc3ccc(Cl)c(C(F)(F)F)c3)cc2)ccn1
- Activity [3]: Active

SMILES: O=C(O)CCCCCCCCCCCCCCCNC(=O)Nc1ccccc1
- Activity [4]: inactive
- Activity [5]: inactive
- Activity [1]: inactive
- Activity [6]: inactive
- Activity [7]: inactive
- Activity [8]: inactive
- Activity [2]: inactive

SMILES: O=C(O)CCCCCCCCCCCCCCCNC(=O)Nc1ccc(Cl)c(C(F)(F)F)c1
- Activity [9]: 20%
- Activity [10]: 11%
- Activity [11]: Active
- Activity [4]: Active
- Activity [12]: inactive
- Activity [13]: Dose-dependent effect
- Activity [14]: Active
- Activity [15]: 61%
- Activity [16]: 30%
- Activity [17]: inactive
- Activity [18]: 88 µg
- viability at 10 µM [19]: 62.4%
- Activity [20]: Active
- Activity [21]: Active
- Activity [22]: Active
- Activity [23]: inactive
- Activity [24]: inactive
- Activity [25]: Active
- Activity [26]: Active
- Activity [27]: Active
- Activity [28]: 5.9%
- Activity [29]: inactive
- Activity [30]: Active
- Activity [6]: Active
- Activity [31]: Active
- Activity [32]: Non-Toxic
- Activity [33]: 61%
- Activity [34]: 20%
- Activity [3]: Active
- Activity [35]: 72%
- Activity [36]: Active
- Activity [37]: Non-Toxic
- Activity [38]: Active
- Activity [2]: 32%
- Activity [39]: 203%

SMILES: O=C(O)CCCCCCCCCCCCCCCNC(=O)Nc1ccc(F)cc1
- Activity [1]: inactive
- Activity [2]: inactive

SMILES: O=C(O)CCCCCCCCCCCCCCCNC(=O)Nc1ccc(Cl)cc1
- Activity [1]: inactive
- Activity [2]: inactive

SMILES: O=C(O)CCCCCCCCCCCCCCCNC(=O)Nc1ccc(I)cc1
- Activity [1]: inactive
- Activity [2]: inactive

SMILES: CCNC(=O)NCCCCCCCCCCCCCCCC(=O)O
- Activity [15]: inactive
- Activity [1]: inactive
- Activity [7]: inactive
- Activity [8]: inactive
- Activity [2]: inactive

SMILES: Cc1cc(NC(=O)NCCCCCCCCCCCCCCCC(=O)O)ccc1Cl
- Activity [4]: inactive
- Activity [5]: inactive
- Activity [1]: inactive
- Activity [6]: inactive
- Activity [2]: inactive

SMILES: CC(C)(C)c1ccc(NC(=O)NCCCCCCCCCCCCCCCC(=O)O)cc1
- Activity [1]: inactive
- Activity [2]: inactive

SMILES: O=C(O)CCCCCCCCCCCCCCCNC(=O)Nc1ccc(Cl)c(Cl)c1
- Activity [4]: inactive
- Activity [5]: inactive
- Activity [1]: inactive
- Activity [6]: inactive
- Activity [7]: inactive
- Activity [8]: inactive
- Activity [2]: inactive

SMILES: Cc1ccc(NC(=O)NCCCCCCCCCCCCCCCC(=O)O)cc1
- Activity [1]: inactive
- Activity [2]: inactive
